Experimental data published in ChEMBL document CHEMBL1139490, “Design, synthesis, and biological evaluation of prazosin-related derivatives as multipotent compounds” (J Med Chem, 2005).

Legend:
[1] = target: T1, Alpha-1B adrenergic receptor (Rattus norvegicus, UniProt P15823); test: Blocking activity was assessed by antagonism of (-)-phenylephrine induced contraction of rat spleen (alpha1B adrenoceptor); type: functional, tissue-based; settings: read-out: pA2 (converted)
T1 sequence (P15823 whole entry): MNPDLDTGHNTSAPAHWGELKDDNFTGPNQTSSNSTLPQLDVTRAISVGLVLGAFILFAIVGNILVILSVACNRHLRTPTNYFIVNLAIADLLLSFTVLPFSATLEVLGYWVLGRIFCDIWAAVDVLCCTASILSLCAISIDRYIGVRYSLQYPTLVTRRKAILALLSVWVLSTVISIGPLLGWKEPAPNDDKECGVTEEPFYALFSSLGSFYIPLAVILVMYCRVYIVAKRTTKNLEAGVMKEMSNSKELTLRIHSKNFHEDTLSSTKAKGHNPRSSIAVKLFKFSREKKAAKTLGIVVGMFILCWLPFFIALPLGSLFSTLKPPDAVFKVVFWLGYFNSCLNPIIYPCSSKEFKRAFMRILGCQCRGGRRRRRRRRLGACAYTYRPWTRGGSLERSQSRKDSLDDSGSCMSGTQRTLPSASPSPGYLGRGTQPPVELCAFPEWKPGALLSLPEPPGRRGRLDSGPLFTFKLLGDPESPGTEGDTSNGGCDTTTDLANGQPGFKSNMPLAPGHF

[2] = tested on: LNCaP; test: Antiproliferative activity was determined by colorimetric MTS assay in LNCaP cells after 72 hr of incubation with compounds (1-100 uM); type: functional, cell-based; settings: Homo sapiens
Outline: (§1)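 LNCaP cells exposed 72 h to compounds (1–100 μM). Proliferation read by colorimetric MTS assay. IC50 is the concentration giving 50% inhibition of cell proliferation. Mean ± SD of three independent experiments.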

[3] = target: T2, Alpha-1A adrenergic receptor (Rattus norvegicus, UniProt P43140); test: Blocking activity was assessed by antagonism of (-)-noradrenaline induced contraction of rat prostatic vas deferens (alpha1A adrenoceptor); type: functional, tissue-based; settings: read-out: pA2 (converted)
T2 sequence (P43140 whole entry): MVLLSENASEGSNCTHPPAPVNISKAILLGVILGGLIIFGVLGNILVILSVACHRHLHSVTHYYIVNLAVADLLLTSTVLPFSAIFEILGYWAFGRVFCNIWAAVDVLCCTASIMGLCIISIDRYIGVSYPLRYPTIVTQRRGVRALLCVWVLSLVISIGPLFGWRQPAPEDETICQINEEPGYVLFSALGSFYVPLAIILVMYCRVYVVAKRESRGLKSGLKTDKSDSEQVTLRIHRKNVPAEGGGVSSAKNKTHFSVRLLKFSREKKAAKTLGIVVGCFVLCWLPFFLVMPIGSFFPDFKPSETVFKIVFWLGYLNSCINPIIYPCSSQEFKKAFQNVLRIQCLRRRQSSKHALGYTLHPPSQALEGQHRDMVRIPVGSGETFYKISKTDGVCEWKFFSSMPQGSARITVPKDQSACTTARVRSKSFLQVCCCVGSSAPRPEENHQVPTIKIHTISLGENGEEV

[4] = target: T3, Alpha-1D adrenergic receptor (Rattus norvegicus, UniProt P23944); test: Blocking activity was assessed by antagonism of (-)-noradrenaline induced contraction of rat thoracic aorta (Alpha-1D adrenoceptor); type: functional, tissue-based; settings: read-out: pA2 (converted)
T3 sequence (P23944 whole entry): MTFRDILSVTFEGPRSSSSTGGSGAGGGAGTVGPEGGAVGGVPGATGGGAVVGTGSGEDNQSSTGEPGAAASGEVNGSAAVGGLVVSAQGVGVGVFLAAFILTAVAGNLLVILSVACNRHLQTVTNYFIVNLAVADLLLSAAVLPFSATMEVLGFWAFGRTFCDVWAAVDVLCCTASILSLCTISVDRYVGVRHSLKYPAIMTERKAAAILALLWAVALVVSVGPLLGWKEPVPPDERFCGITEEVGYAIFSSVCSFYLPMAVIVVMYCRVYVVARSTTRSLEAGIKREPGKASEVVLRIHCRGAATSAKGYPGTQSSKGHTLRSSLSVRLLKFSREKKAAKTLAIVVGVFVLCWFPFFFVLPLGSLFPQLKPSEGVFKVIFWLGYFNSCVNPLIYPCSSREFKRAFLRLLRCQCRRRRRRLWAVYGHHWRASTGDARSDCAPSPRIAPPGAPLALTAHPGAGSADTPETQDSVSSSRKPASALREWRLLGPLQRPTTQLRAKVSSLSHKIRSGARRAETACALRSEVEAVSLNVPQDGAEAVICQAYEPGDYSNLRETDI

[5] = target: T4, Alpha-1B adrenergic receptor (Homo sapiens, UniProt P35368); test: Equilibrium dissociation constant was evaluated by radio-receptor binding assays using [3H]prazosin to label cloned human alpha 1b expressed in CHO cells; type: cell-based
T4 sequence (P35368 whole entry): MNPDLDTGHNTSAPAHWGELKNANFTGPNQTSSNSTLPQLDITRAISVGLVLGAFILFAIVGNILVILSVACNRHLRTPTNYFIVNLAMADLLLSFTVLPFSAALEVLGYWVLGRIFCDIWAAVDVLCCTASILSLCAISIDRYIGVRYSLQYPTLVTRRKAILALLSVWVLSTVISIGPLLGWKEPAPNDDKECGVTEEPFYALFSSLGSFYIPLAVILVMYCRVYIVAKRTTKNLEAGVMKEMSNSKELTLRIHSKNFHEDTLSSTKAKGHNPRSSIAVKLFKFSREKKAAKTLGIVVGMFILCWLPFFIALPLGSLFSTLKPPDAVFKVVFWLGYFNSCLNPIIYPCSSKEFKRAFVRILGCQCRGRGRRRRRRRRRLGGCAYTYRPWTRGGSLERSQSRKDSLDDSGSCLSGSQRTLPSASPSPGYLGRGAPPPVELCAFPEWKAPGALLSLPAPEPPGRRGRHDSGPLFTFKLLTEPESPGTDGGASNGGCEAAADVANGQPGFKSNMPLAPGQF

[6] = tested on: LNCaP; test: Antioxidant activity against formation of ROS was determined in t-BuOOH treated LNCaP cells after 24 hr of incubation with compounds (1-100 uM); Not active at 100 uM; type: functional, cell-based, Homo sapiens
[7] = target: T5, Alpha-1D adrenergic receptor (Homo sapiens, UniProt P25100); test: Equilibrium dissociation constant was evaluated by radio-receptor binding assays using [3H]prazosin to label cloned human alpha 1d expressed in CHO cells; type: cell-based
T5 sequence (P25100 whole entry): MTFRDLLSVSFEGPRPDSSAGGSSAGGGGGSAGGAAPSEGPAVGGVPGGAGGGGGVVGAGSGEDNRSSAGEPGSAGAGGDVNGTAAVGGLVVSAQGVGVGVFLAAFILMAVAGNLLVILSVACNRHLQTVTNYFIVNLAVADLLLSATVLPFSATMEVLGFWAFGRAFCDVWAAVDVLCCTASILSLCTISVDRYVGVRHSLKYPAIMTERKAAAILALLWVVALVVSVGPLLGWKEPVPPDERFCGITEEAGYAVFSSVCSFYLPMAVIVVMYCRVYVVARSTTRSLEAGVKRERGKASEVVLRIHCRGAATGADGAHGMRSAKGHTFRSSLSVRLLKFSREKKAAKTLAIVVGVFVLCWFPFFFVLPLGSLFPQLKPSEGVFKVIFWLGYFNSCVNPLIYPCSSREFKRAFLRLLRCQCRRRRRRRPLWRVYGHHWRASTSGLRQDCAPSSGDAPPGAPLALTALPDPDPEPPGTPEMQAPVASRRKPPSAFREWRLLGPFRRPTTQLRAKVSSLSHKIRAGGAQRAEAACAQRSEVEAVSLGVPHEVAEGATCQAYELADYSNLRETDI

[8] = target: T6, Alpha-1A adrenergic receptor (Homo sapiens, UniProt P35348); test: Equilibrium dissociation constant was evaluated by radio-receptor binding assays using [3H]prazosin to label cloned human alpha 1a expressed in CHO cells; type: cell-based
T6 sequence (P35348 whole entry): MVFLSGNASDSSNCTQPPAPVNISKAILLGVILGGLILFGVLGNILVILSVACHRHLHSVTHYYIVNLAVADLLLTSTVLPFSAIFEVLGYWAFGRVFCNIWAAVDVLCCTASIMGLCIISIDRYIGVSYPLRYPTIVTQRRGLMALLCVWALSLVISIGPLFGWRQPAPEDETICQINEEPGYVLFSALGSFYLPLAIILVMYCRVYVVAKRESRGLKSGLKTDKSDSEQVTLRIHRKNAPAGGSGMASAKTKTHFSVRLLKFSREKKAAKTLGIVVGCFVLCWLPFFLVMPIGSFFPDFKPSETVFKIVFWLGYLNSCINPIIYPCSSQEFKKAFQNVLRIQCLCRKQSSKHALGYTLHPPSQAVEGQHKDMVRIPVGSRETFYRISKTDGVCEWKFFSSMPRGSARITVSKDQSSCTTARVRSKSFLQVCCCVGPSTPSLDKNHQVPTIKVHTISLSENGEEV

[9] = tested on: LNCaP; test: Antiproliferative activity was determined by colorimetric MTS assay in LNCaP cells after 72 hr of incubation with compounds (1-100 uM); Not active at 100 uM; type: functional, cell-based, Homo sapiens; outline: as §1
[10] = tested on: LNCaP; test: Antioxidant activity against formation of ROS was determined in t-BuOOH treated LNCaP cells after 24 hr of incubation with compounds (1-100 uM); type: functional, cell-based; settings: Homo sapiens
[11] = tested on: LNCaP; test: Antioxidant activity against t-BuOOH induced ROS formation in LNCaP cells after 24 hr at 1-100 uM; Inactive at 100 uM; type: functional, cell-based, Homo sapiens
[12] = tested on: LNCaP; test: Antiproliferative activity in MTS assay in LNCaP cells after 72 hr at 1-100 uM; Inactive at 100 uM; type: functional, cell-based, Homo sapiens; outline: as §1

SMILES	Kb [1] [nM]	IC50 [2] [nM]	Kb [3] [nM]	Kb [4] [nM]	Ki [5] [nM]	IC50 [6]	Ki [7] [nM]	Ki [8] [nM]	IC50 [9]	IC50 [10] [nM]	IC50 [11]	IC50 [12]
COc1cc2nc(N3CCN(C(=O)CCCCC4CCSS4)CC3)nc(N)c2cc1OC (stereo not drawn)	40.7	–	64.6	12	1.26	–	0.891	1.41	Not Active	83500	–	–
COc1cc2nc(N3CCN(C4=CC(=O)c5ccccc5C4=O)CC3)nc(N)c2cc1OC	3.09	8820	22.9	0.891	0.676	–	0.933	1.26	–	2630	–	–
COC1=CC(=O)c2ccccc2C1=O [2-Methoxy-1,4-naphthoquinone]	–	–	–	–	–	–	–	–	–	–	Not Active	Not Active
O=C(O)CCCCC1CCSS1 (stereo not drawn) [LIPOIC ACID, ALPHA]	> 10000	–	> 10000	> 10000	–	–	–	–	Not Active	54900	–	–

More lines, now with the values ahead:

Kb [1] [nM]	IC50 [2] [nM]	Kb [3] [nM]	Kb [4] [nM]	Ki [5] [nM]	IC50 [6]	Ki [7] [nM]	Ki [8] [nM]	IC50 [9]	IC50 [10] [nM]	IC50 [11]	IC50 [12]	SMILES
1.74	49600	18.6	0.871	0.537	Not Active	0.49	0.813	–	–	–	–	COc1cc2nc(N3CCN(C(=O)C4CCSS4)CC3)nc(N)c2cc1OC (stereo not drawn)
1.02	52600	1	0.912	0.309	Not Active	0.389	0.288	–	–	–	–	COc1cc2nc(N3CCN(C(=O)CC4CCSS4)CC3)nc(N)c2cc1OC (stereo not drawn)
–	–	–	–	–	Not Active	–	–	Not Active	–	–	–	COc1cc2nc(N3CCNCC3)nc(N)c2cc1OC [AMINODIMETHOXYQUINAZOLINYLPIPERAZINE]
–	67500	–	–	–	Not Active	–	–	–	–	–	–	COc1cc2nc(N3CCN(C(=O)c4ccco4)CC3)nc(N)c2cc1OC [PRAZOSIN]
